The test system of data set [1] is FM3A. Briefly: Percent inhibition of growth against mouse mammary FM3A cells. It counts as cell-based. The arrangement: concentration or dose not given beside the values. A digest of the protocol: (§1)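 Mouse mammary tumor FM3A cells in culture served as the mammalian cytotoxicity counterscreen. EC50 was determined; where no activity was found at 10 μM, percent growth inhibition at that concentration was given.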

Data set [2] has as its system FM3A. Briefly: Effective concentration against mouse mammary FM3A cells. It counts as ADME, cell-based. A digest of the protocol:
as §1

A further data set deals with Plasmodium falciparum. Briefly: In vitro antimalarial activity against Plasmodium falciparum. It counts as functional, organism-based. A digest of the protocol:
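Chloroquine-sensitive P. falciparum FCR-3 strain cultured in vitro. EC50 was determined.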

Data set [3] can be described thus: Selectivity as the ratio of EC50 value for FM3A cells to that of Plasmodium falciparum. It counts as functional. A digest of the protocol:
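Selectivity was taken as the mean EC50 in FM3A cells divided by the mean EC50 against P. falciparum FCR-3.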

Data set [4] has as its system Mus musculus. Briefly: Mice survival days reported after intramuscular administration. The note with it: in vivo, im. It counts as ADME, organism-based. A digest of the protocol: (§2)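 P. berghei NK 65 strain in mice, five per group. Compounds in olive oil were given ip or im once daily on days 0–3, starting on the day of infection. Parasitemia was read on day 4 from Giemsa-stained tail blood smears, counting 1×10^4 erythrocytes per film, and suppression calculated against DMSO sham-treated infected controls. Survival was recorded in days. Values are means of five mice, one test.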

For a further data set, the system named is Plasmodium berghei. Briefly: Antimalarial activity against Plasmodium berghei infected mice (Mus musculus) after intramuscular administration at a dose 100 mg/kg/day. The note with it: im. The arrangement: route intramuscular. The data set is classed as ADME, organism-based. The essentials:
as §2

Data set [5] relates to Mus musculus. Briefly: Mice survival days reported after intraperitoneal administration. The note with it: in vivo, ip. The data set is classed as ADME, organism-based. A digest of the protocol: as §2

As to `CC12CCC[C@H](C1)C(C)(CI)O2` (some centres not stated), the Inhibition with FM3A [1] is listed as 0%. Besides, the half-maximal effective concentration (EC50) with FM3A [2] was greater than 48 µM; in the data set on Plasmodium falciparum, 1 µM. The Selectivity in data set [3] is listed as greater than 48.

In the data set with FM3A [1], `COC12CCC[C@@H](C1)C(I)C(C)(C)OO2` (some centres not stated) yielded an Inhibition of 10%. Further, the EC50 was greater than 64 µM in the data set with FM3A [2] and 15 µM with Plasmodium falciparum. For the same compound, the Selectivity in data set [3] was greater than 4.

As to `CCOC(=O)C(I)C12CCCC(C1)C(C)(C)OO2` (configuration not stated), the half-maximal effective concentration (EC50) was 3.1 µM in the data set on FM3A [2] and 0.011 µM in the data set on Plasmodium falciparum. In data set [3], the Selectivity came out at 282. Moreover, the Survival with Mus musculus [4] was determined as 9.8 days; in the data set with Mus musculus [5] it was 6.5 days. The compound further returned an inhibition at 100 mg/kg in the data set on Plasmodium berghei of 80%.

Take `CC1(C)OOC2(CI)CCCC1C2` (configuration not stated): the EC50 is 68 µM in the data set on FM3A [2] and 0.04 µM in the data set with Plasmodium falciparum. Also, the Selectivity in data set [3] was 1700. The Survival in the data set with Mus musculus [4] was determined as 9.6 days; in the data set on Mus musculus [5], 7 days. This compound yielded an inhibition at 100 mg/kg in the data set on Plasmodium berghei of 99%.

In the data set on FM3A [1], `COC12C[C@H](CC[C@@H]1C)C(C)(CI)OO2` (some centres not stated) gave an Inhibition of 8%. Also, the half-maximal effective concentration (EC50) is greater than 54 µM in the data set with FM3A [2] and 2 µM in the data set with Plasmodium falciparum. For the same compound, the Selectivity in data set [3] is reported as greater than 27.

With `COC12CCC[C@H](CC(C)(CI)OO1)C2` (some centres not stated), the Inhibition in the data set on FM3A [1] is recorded as 6%. Moreover, the figures for the EC50 with FM3A [2] and in the data set with Plasmodium falciparum were greater than 80 µM and 2.5 µM, respectively. In addition, the Selectivity in data set [3] is given as greater than 32.

Turning to `CC12CCC[C@@H](C1)C(C)(CI)OO2` (some centres not stated), the Inhibition with FM3A [1] amounted to 10%. Besides, the figures for the EC50 in the data set on FM3A [2] and with Plasmodium falciparum were greater than 84 µM and 0.013 µM, respectively. In data set [3], the Selectivity is reported as greater than 6462.

Regarding `CC1(CI)C[C@H]2CCCCC2O1` (some centres not stated), the Inhibition in the data set on FM3A [1] was 34%. Further, the EC50 in the data set with FM3A [2] was greater than 210 µM; in the data set with Plasmodium falciparum it was 120 µM. For the same compound, the Selectivity in data set [3] was greater than 2.

Consider `COC12CCC[C@@H](C1)C(C)(CI)OO2` (some centres not stated), for which the Inhibition with FM3A [1] worked out at 19%. Further, the results for the half-maximal effective concentration (EC50) with FM3A [2] and in the data set on Plasmodium falciparum were greater than 70 µM and 1.7 µM, respectively. The Selectivity in data set [3] is on record as greater than 41.

As to `CC1(C)OC2(CI)CCCC1C2` (configuration not stated), the Inhibition with FM3A [1] turned out to be 10%. In addition, the EC50 with FM3A [2] was greater than 84 µM; in the data set on Plasmodium falciparum it was 5.8 µM. In addition, the Selectivity in data set [3] is reported as greater than 14.

On to `CC1(CI)C[C@H]2CCCC(C2)OO1` (some centres not stated), for which the Inhibition in the data set with FM3A [1] is on record as 47%. For the same compound, the concentration for a half-maximal effect (EC50) in the data set on FM3A [2] is greater than 96 µM; in the data set with Plasmodium falciparum it was 3 µM. Moreover, in data set [3], the Selectivity was greater than 32.

Take `CC1(CI)C[C@H]2CCCC[C@@H]2OO1` (relative stereo): the figures for the EC50 in the data set with FM3A [2] and in the data set with Plasmodium falciparum were 66 µM and 1.5 µM, respectively. The Selectivity in data set [3] was found to be 44.

For `C[C@@H]1CC[C@H]2[C@@H](C)C(=O)O[C@@H]3O[C@@]4(C)CC[C@@H]1[C@]32OO4` [ARTEMISININ], the Selectivity in data set [3] is 1000.

The record behind these values is ChEMBL document CHEMBL1135976, “Antimalarial activity of yingzhaosu A analogues” (J Med Chem, 2002).
